Bioassay records: PubChem BioAssay, The Scripps Research Institute Molecular Screening Center
In the library only some 2.3% were active in any assay of this set; here they are far more common.
V1aR counter: activates human V1a receptor in oxytocin agonist counter-screen; 320,000 tested, 0.25% active; CHO-V1R cells, Fluo-8 calcium fluorescence, agonist mode; 0% DMSO, 100% 3 nM vasopressin; activation, % at 3 µM; P37288; AID 2797;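 active = activation above the mean activation of all tested compounds plus 3 SD, per screening run, cut at about 20% in these data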;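 note: signal is peak over basal fluorescence ratio across a 100 second FLIPR read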
TAAR1 agonist: human TAAR1 agonism; 360,000 tested, 0.99% active; Q96RJ0; AID 624467; activation, % at 3 µM; CHO RD-HGA16 TAAR1, Fluo-8 calcium fluorescence; vehicle wells 0%, saturating PEA agonist 100%;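 active = activation above the mean activation of all test compounds in the run plus 3 SD, cut at about 38% in these data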
Target sequence (Q96RJ0 whole entry, looked up): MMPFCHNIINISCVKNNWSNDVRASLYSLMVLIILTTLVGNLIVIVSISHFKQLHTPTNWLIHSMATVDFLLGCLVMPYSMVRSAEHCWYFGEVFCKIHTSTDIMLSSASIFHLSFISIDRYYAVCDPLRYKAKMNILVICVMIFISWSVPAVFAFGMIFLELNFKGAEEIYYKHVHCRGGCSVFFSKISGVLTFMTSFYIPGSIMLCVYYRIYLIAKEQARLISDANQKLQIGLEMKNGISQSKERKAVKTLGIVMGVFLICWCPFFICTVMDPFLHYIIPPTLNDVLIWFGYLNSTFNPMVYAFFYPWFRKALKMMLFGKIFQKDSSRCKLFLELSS
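Benchmarks: low control DMSO, high control PEA (EC100); System: CHO RD-HGA16 cells carrying human TAAR1 plus Gα16; Detection: Fluo-8 fluorescence, 5 s baseline then 140 s kinetic read; Schedule: 17-24 h plating, Fluo-8 75 min 37 °C, 30 min RT; Read-out basis: % activation from peak over basal fluorescence ratio, DMSO-to-PEA scaled.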
OXTR ag: agonists of human oxytocin receptor | P30559 | CHO-OTR cells, Fluo-8 calcium fluorescence; normalized: DMSO 0%, oxytocin 100% | activation, % at 3 µM | 320,000 tested, 0.32% active | AID 2435;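 active = activation above the mean of all tested compounds plus 3 SD, cutoff set per screening run, cut at about 20% in these data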;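 note: peak over basal fluorescence ratio from a 100 s FLIPR kinetic read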
OXTR potentiate: human OXTR potentiation. 320,000 tested, 0.061% active. P30559. activation, % at 3 µM. CHO-OTR cells, Fluo-8 calcium fluorescence, potentiator mode; 0% = oxytocin EC15, 100% = EC100;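 active = activation above that plate's cutoff, the mean activation of tested compounds plus 3 SD, cut at about 6.6% in these data, passing the limit was not always enough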
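Assay system: CHO-OTR cells, human receptor / Also added: oxytocin at about EC15, sub-maximal agonist stimulus / Dosing: single dose, 3.0 µM nominal final compound concentration / Incubation: 6 min pre-incubation, 100 s read / Technique: Fluo-8 calcium dye fluorescence / Read-out: % activation vs EC15 and EC100 oxytocin / Benchmarks: EC15 oxytocin low, 75 nM oxytocin high / Replicates: singlicate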
TAAR1 antagonist: human TAAR1 antagonism; AID 624466; 360,000 tested, 1.5% active; CHO RD-HGA16 TAAR1, Fluo-8 calcium fluorescence, antagonist; inhibition, % at 3 µM;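 active = inhibition above a per-plate cutoff, the mean inhibition of test compounds on that plate plus 3 SD, cut at about 49% in these data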
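Test system: CHO RD-HGA16 cells bearing hTAAR1 | Reagent: β-PEA, EC80 | Compound dosing: 3 µM, single point | Schedule: Dye loading 75 min at 37 °C, then 30 min room temperature | Signal: Calcium fluorescence with Fluo-8 | Evaluation: Percent inhibition of PEA-evoked calcium signal, max/basal emission ratio | Control set: DMSO-only wells and EC80 β-PEA-stimulated wells | Repeats: Singlicate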
Each line names hits and unclear results; the compound was inactive in the other large screens; ! = a repeat was not active.

CC1(C(=O)NCc2ccc(Cl)c(Cl)c2)Oc2cccnc2NC1=O (stereo not drawn)	V1aR counter 21, TAAR1 agonist 53, OXTR ag 25
COC(=O)[C@]12C[C@H](CC(=O)NCC3CCCCC3)C(=O)N(CCC3=CCCCC3)C1=C[C@H](C(C)(C)C)O[C@@H]2C	none (no result: V1aR counter, OXTR ag, OXTR potentiate)
NC(=O)CC[C@H](NC(=O)c1ccc(F)cc1)C(=O)OCC(=O)NCc1ccc2c(c1)OCO2	none
COc1ccc(CC(N)c2csc(Nc3ccccn3)n2)cc1 (stereo not drawn)	none (no result: V1aR counter, OXTR ag, OXTR potentiate)
O=c1[nH]c(=S)[nH]c2nc(-c3ccccc3)cnc12	none
CC1(C)OC(C)(C)C(=N/O)/C1=N\N	none (no result: V1aR counter, OXTR ag, OXTR potentiate)
O=C(O)c1ccccc1NC(=S)NC(=O)c1sc2ccccc2c1Cl	none
CCCCOc1ccc(C(=O)NNC(=S)NC(=O)CC)cc1	none (no result: TAAR1 agonist, TAAR1 antagonist)
O=c1nc2ccccc2c2n1CC(CN1CCN(C(c3ccccc3)c3ccccc3)CC1)N2 (stereo not drawn)	none
COc1ccccc1/C=N/NC(=O)c1ccccc1Cl	none
O=C(NCCc1c[nH]c2ccccc12)C(=O)c1c[nH]c2ccccc12	TAAR1 agonist 40, TAAR1 antagonist 62
CCOC(=O)C1=C(COC(=O)/C=C/c2cccc(F)c2)NC(=O)NC1C (stereo not drawn)	TAAR1 antagonist 52
O=Cc1cc([B-](F)(F)F)cs1	none (no result: V1aR counter, OXTR ag, OXTR potentiate)
O=C(c1cnc(N2CCN(c3ccccn3)CC2)c2ccccc12)N1CCN(c2cccc(Cl)c2)CC1	TAAR1 antagonist 60
COc1ccc([C@H]2CC(=O)C=C(c3cccc4c3sc3ccccc34)C2)cc1OC	none
Cc1cc(OCc2cc(C(=O)N3CCN(CC4CC4)CC3)no2)cc(C)c1Cl	none
Cc1cc(OCc2cc(C(=O)N3CCC(Oc4cccnc4)CC3)no2)cc(C)c1Cl	TAAR1 antagonist 53
Cc1[nH]c2ccccc2c1C(=O)COC(=O)c1ccccc1O	TAAR1 antagonist 65
Cc1ccc(C(=O)Nc2cccc(-c3cnc4ccccc4n3)c2)cc1	none
Oc1ccc(CCNc2ncnc3ccc(Cl)cc23)cc1	TAAR1 antagonist 51
CCCCCc1cc(=O)oc2c(C(CCN3CCCC(C)C3)c3ccc(OC)cc3)c(OC)cc(OC)c12 (stereo not drawn)	TAAR1 agonist 40
CCCN(CC(=O)Nc1ccccc1C)C(=O)CCN1C(=O)c2cccc([N+](=O)[O-])c2C1=O	none
O=C(Nc1cccc(-n2cnnn2)c1)c1cc(Cl)nc(Cl)c1	TAAR1 agonist 49
Cc1c(NC(=O)Nc2ccc(Cl)c(Cl)c2)sc(=S)n1C	TAAR1 agonist 41
O=C(NCCc1ccccc1)c1cc(-c2ccc3c(c2)OCO3)on1	TAAR1 agonist 38
Cc1ccccc1-c1cc(C(=O)Nc2sc(C)c(C)c2C(N)=O)c2ccccc2n1	TAAR1 antagonist 50
CCOC(=O)c1c(C)[nH]c(C)c1C(=O)COC(=O)c1ccccc1O	none
CCOc1ccc(C(C)=O)cc1COC(=O)c1ccc2c(c1)NC(=O)CS2	TAAR1 antagonist 52
COc1ccccc1CCNC(=O)C(=O)NCC1OCCN1S(=O)(=O)c1ccc(Cl)cc1 (stereo not drawn)	none
Nc1c(C(=O)NCc2ccccc2)nnn1Cc1ccc(F)cc1	TAAR1 agonist 41
COc1ccccc1CCNC(=O)C(=O)NCC1OCCN1S(=O)(=O)c1ccc(F)cc1 (stereo not drawn)	TAAR1 agonist 39
O=C(COc1ccc(S(=O)(=O)N2CCCC2)cc1Cl)Nc1ccc2c(c1)OCO2	TAAR1 antagonist 50
COc1cc(NC(=O)c2cc(C)on2)cc(C(=O)Nc2cccc(C(F)(F)F)c2)c1	TAAR1 antagonist 54!
O=C(CN1CCc2ccccc2C1)Nc1cccc(S(=O)(=O)N2CCCC2)c1	TAAR1 agonist 38
CCCC(=O)NC1=C(Cl)C(=O)c2ccccc2C1=O	TAAR1 agonist 54, TAAR1 antagonist 52 (no result: V1aR counter, OXTR ag, OXTR potentiate)
